Measurements: ChEMBL document CHEMBL5696442, “Discovery of type II inhibitors of TGFβ-activated kinase 1 (TAK1) and mitogen-activated protein kinase kinase kinase kinase 2 (MAP4K2)” (J Med Chem, 2015)

What was measured:
Type in all cases: cell-based
[1] = molecular target: T1, Inhibitor of nuclear factor kappa-B kinase subunit epsilon (Homo sapiens) (UniProt Q14164); assay: Inhibition of IKKe Lys2 labeling site in human A-375 cells at 0.05 uM by KiNativ Profiling analysis relative to control
T1 sequence (whole entry): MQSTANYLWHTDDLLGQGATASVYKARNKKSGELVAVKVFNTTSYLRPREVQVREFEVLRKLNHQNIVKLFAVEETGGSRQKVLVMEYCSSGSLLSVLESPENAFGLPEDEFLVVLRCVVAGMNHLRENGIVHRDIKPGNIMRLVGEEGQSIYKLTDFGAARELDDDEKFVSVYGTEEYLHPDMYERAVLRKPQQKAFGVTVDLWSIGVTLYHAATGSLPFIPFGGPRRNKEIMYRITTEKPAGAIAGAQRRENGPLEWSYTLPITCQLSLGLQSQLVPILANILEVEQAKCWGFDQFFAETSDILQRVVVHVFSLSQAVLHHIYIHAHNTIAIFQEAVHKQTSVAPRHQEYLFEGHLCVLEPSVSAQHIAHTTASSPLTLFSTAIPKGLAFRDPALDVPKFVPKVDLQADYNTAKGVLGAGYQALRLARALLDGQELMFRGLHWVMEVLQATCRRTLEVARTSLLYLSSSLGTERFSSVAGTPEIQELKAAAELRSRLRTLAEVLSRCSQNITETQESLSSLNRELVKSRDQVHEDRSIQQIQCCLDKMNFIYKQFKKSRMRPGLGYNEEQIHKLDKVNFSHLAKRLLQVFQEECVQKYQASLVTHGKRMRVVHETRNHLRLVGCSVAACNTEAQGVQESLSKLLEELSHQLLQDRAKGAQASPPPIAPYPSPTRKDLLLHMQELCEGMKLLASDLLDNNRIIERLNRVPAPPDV

[2] = molecular target: T2, DNA-PK/Ku70/Ku85 (Homo sapiens) (UniProt P78527+P12956+P13010); assay: Inhibition of DNAPK ATP labeling site harbouring EHPFLVKGGEDLR in human A-375 cells at 5 uM by KiNativ Profiling analysis relative to control
In short: (§1)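 Live A375 melanoma cells were treated with compound at 0.5 or 5 μM, then lysed. Lysates were labeled with a lysine-reactive ATP or ADP-biotin probe. The read-out was protection of each kinase probe-labeling site from labeling, relative to control.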

[3] = molecular target: T2, DNA-PK/Ku70/Ku85 (Homo sapiens); assay: Inhibition of DNAPK ATP labeling site harbouring GHDEREHPFLVKGGEDLR in human A-375 cells at 0.5 uM by KiNativ Profiling analysis relative to control; in short: as §1
[4] = molecular target: Cyclin-dependent kinase 6 (Homo sapiens) (UniProt Q00534); assay: Inhibition of CDK6 Lys2 labeling site in human A-375 cells at 0.5 uM by KiNativ Profiling analysis relative to control
In short: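 Live A375 melanoma cells were treated with compound at 5 or 0.5 μM. The cells were then lysed, and the lysates were labeled with a lysine-reactive ATP or ADP-biotin acyl probe (KiNativ). Inhibition is the compound's protection of each kinase labeling-site peptide from probe labeling, relative to untreated control.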

[5] = molecular target: T3, Serine/threonine-protein kinase TBK1 (Homo sapiens) (UniProt Q9UHD2); assay: Inhibition of TBK1 Lys1 labeling site in human A-375 cells at 5 uM by KiNativ Profiling analysis relative to control
T3 sequence (whole entry): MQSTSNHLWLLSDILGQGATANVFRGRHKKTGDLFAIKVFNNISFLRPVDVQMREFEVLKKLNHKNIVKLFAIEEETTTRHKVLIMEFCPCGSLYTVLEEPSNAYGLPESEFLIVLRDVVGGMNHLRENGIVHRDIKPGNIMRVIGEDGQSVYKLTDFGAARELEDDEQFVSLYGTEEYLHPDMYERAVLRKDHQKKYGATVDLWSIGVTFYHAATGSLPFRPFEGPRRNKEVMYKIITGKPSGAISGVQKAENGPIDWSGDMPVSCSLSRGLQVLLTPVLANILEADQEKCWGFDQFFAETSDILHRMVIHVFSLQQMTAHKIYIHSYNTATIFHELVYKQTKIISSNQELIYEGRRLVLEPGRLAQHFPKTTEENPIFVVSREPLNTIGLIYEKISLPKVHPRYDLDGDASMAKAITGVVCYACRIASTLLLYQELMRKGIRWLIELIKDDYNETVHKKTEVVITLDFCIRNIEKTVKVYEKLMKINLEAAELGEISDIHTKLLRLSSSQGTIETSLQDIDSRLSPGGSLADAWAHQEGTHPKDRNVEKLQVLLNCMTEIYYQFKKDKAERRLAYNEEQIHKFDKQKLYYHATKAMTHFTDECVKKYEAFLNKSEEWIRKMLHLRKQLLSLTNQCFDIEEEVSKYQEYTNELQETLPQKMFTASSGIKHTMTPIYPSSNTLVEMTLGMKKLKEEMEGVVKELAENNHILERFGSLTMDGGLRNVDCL

[6] = molecular target: Tyrosine-protein kinase JAK1 (Homo sapiens) (UniProt P23458); assay: Inhibition of JAK1 in human A-375 cells at 0.5 uM by KiNativ Profiling analysis relative to control
[7] = molecular target: T4, Mitogen-activated protein kinase kinase kinase 2 (Homo sapiens) (UniProt Q9Y2U5); assay: Inhibition of MAP3K2 Lys2 labeling site in human A-375 cells at 5 uM by KiNativ Profiling analysis relative to control
T4 sequence (whole entry): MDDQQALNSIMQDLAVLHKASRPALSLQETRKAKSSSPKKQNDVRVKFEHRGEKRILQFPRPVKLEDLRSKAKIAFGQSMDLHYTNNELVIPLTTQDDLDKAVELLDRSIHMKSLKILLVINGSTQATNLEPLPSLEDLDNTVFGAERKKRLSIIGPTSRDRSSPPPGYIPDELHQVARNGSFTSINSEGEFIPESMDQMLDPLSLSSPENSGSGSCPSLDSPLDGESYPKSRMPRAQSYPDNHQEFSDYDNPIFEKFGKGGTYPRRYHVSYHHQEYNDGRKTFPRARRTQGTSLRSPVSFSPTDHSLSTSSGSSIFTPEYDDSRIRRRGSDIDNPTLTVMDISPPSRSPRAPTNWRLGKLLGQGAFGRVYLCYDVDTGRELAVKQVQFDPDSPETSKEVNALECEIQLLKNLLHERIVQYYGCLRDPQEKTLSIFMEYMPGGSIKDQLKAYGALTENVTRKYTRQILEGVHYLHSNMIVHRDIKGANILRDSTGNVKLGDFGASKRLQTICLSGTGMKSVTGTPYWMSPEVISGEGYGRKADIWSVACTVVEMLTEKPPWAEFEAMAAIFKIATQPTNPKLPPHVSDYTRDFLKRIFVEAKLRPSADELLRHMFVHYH

[8] = molecular target: Serine/threonine-protein kinase mTOR (Homo sapiens) (UniProt P42345); assay: Inhibition of FRAP ATP labeling site in human A-375 cells at 0.5 uM by KiNativ Profiling analysis relative to control; in short: as §1
[9] = molecular target: MAP/microtubule affinity-regulating kinase 3 (Homo sapiens) (UniProt P27448); assay: Inhibition of MARK3 Lys1 labeling site in human A-375 cells at 5 uM by KiNativ Profiling analysis relative to control
MAP/microtubule affinity-regulating kinase 3 (Homo sapiens), sequence (P27448 whole entry, looked up): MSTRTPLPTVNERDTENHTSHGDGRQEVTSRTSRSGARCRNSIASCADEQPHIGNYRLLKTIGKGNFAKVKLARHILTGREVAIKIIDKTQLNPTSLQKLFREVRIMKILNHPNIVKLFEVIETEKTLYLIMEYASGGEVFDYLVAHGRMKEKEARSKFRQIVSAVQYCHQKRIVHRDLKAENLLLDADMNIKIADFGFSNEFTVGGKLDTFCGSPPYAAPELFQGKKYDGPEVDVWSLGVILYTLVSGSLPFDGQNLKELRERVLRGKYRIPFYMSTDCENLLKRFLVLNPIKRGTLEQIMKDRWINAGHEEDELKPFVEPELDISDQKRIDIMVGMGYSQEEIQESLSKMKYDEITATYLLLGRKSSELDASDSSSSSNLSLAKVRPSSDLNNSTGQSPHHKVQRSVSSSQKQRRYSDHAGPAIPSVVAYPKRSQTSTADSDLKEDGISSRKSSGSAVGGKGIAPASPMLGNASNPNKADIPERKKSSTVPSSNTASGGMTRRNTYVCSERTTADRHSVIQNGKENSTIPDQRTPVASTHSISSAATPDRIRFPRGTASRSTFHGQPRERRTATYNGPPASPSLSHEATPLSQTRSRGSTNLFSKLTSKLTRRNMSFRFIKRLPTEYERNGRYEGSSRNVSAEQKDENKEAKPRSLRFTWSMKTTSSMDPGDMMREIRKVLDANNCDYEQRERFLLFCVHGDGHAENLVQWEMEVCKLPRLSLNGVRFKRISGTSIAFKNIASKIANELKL

Tyrosine-protein kinase JAK1 (Homo sapiens), sequence (P23458 whole entry): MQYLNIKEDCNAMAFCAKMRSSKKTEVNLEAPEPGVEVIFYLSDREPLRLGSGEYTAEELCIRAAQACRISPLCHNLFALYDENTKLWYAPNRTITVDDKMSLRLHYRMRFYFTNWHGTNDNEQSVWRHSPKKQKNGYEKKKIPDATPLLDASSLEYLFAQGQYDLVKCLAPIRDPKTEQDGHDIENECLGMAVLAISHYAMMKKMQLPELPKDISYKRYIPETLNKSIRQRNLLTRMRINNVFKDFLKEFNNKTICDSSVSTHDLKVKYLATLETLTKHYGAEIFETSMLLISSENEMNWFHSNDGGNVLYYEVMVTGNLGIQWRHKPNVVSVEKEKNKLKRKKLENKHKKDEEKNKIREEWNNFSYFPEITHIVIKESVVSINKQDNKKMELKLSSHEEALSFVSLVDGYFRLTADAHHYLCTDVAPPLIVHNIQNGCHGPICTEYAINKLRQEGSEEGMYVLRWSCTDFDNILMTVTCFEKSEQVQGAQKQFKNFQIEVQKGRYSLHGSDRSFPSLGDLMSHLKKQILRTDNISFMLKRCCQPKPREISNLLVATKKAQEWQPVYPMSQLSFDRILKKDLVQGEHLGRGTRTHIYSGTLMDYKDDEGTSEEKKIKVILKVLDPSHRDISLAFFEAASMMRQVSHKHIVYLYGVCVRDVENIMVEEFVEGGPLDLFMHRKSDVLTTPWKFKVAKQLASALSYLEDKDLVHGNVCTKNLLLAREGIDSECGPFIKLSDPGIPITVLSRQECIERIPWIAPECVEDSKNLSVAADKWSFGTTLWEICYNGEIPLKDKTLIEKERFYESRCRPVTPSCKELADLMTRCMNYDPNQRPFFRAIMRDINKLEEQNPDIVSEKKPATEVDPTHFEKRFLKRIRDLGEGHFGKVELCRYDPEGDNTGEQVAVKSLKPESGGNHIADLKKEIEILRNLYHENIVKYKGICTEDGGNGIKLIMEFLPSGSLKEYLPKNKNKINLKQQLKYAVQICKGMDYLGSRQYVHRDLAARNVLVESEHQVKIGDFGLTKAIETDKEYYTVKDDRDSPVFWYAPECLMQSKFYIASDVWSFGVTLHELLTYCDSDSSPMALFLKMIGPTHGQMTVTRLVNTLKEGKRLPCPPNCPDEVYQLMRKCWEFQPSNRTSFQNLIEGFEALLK
Cyclin-dependent kinase 6 (Homo sapiens), sequence (Q00534 whole entry): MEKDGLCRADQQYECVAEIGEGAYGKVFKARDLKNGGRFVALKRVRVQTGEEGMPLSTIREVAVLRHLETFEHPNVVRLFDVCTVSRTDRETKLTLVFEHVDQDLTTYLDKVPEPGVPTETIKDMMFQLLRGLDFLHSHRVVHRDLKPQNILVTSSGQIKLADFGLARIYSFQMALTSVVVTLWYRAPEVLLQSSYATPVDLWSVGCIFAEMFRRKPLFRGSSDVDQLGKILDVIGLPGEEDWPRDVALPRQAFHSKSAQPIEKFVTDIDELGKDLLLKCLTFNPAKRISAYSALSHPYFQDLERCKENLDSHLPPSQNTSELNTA

For `CCN1CCN(Cc2ccc(NC(=O)c3ccc(C)c(Oc4ccnc5[nH]ccc45)c3)cc2C(F)(F)F)CC1`, the inhibition [1] was 29.2%, the inhibition [2] was 12.4% and the inhibition [3] was 3.6%. For the same compound, the inhibition [4] was 3.9%, the inhibition [5] was 13.2% and the inhibition [6] was 13%. It also gave an inhibition [7] of -4.8%, an inhibition [8] of -3% and an inhibition [9] of 4.9%.

`CCN1CCN(Cc2ccc(NC(=O)c3ccc(C)c(/C=C/c4cnc5[nH]ccc5c4OC)c3)cc2C(F)(F)F)CC1` gave an inhibition [1] of 19.8%, an inhibition [2] of 15.4% and an inhibition [3] of 9.6%. The inhibition [4] was 11.4%, the inhibition [5] was 42.7% and the inhibition [6] was 5.7%. It also gave an inhibition [7] of 11.8%, an inhibition [8] of 0.8% and an inhibition [9] of 13.3%.
